Sampled rows, rich in hits. Any-hit rate of the full collection: about 2.3%.
CHT inh: inhibitors of human choline transporter CHT. Q9GZV3. CHT-expressing cells, membrane potential dye, choline response; stronger effect = lower value. B-score at 10 µM. hit rate 0.86% among 310,000;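 active = B-score over 3 SD under the library average, and starting fluorescence ratio not unusually high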;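 also: choline stimulus applied at its EC90 after an EC20 pre-addition; B-score computed on integrated fluorescence ratio after choline addition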
GPR7 antag: blocks human GPR7 receptor signaling | P48145 | GPR7-expressing cells, fluorescence antagonist assay | inhibition, % at 4.4 µM | hit rate 1.1% among 290,000 | AID 1861; in the data active = inhibition above about 16%, passing the limit was not always enough;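 also: cells stimulated with the agonist NPW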
Target sequence (P48145 whole entry, looked up): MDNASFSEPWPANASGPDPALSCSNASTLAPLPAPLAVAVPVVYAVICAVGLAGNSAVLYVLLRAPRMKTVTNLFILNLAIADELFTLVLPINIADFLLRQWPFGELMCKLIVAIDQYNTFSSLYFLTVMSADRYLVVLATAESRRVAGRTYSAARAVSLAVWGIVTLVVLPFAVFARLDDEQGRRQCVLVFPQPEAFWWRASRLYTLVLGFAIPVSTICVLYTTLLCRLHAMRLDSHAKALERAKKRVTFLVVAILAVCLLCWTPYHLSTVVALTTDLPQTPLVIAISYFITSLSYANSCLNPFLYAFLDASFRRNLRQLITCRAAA
T cell modulator: modulates CD8 T cell binding to vesicles | 2C CD8+ T cell-vesicle binding, flow cytometry; stronger effect = lower value | response (vesicle binding), % at 7 µM | hit rate 0.068% among 330,000 | AID 2052;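 active = response, share of CD8 T cells binding vesicles, and their 90th percentile fluorescence all below set limits, cut at about 80% in these data, passing the limit was not always enough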;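 also: values below 100% mean blocked vesicle binding to the CD8+ T cells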
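Benchmarks: naked versus QL9-loaded vesicles / Assay system: purified 2C TCR transgenic mouse naive CD8+ T cells / Technique: high-throughput flow cytometry with anti-B7-1 and anti-CD8 staining / Timing: Cell–vesicle co-incubation 1.5 h at 37 °C, staining 20 min on ice / Read-out: percent CD8+ FL2 mean versus row control / Probe or stimulus: QL9-loaded Drosophila micro-vesicles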
DSG3 Ab inh: inhibitors of pemphigus antibody binding to human desmoglein-3 | DSG3-coupled beads, scFv-anti-DSG3-GFP binding, flow cytometry; stronger effect = lower value | hit rate 0.48% among 310,000 | binding (percent of control), % at 10 µM | P32926;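 active = binding more than 3 SD below its plate's average and above zero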
CHT allo act: allosteric activators of human choline transporter CHT | CHT-expressing cells, membrane potential dye, choline EC20; stronger effect = higher value; LV-AA mutant CHT in HEK293 cells | B-score at 10 µM | hit rate 0.49% among 310,000 | AID 488977;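 active = initial fluorescence not abnormally high and integrated response B-score, plate-corrected, over 3 SD above library mean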
p-CIP stab down: p/CIP protein destabilization; F442A p/CIP-EGFP cells, EGFP fluorescence, 16 h; Q05BA5; hit rate 0.01% among 290,000; AID 1984; decrease of EGFP signal, % at 10 µM;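 active = EGFP signal decrease of at least 30% at 10 µM or well 3 SD below plate mean, unless failing retest; inactive = the rest, including hits failing retest or dose response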
CHT activ conf: human CHT activation, confirmatory screen. shares compounds with CHT allo act. CHT-expressing cells, membrane potential dye fluorescence (FDSS); % of choline EC20–EC90 response window; HEK293 expressing CHT LV-AA mutant; choline added at its EC20. activation, % at 10 µM. hit rate 91% among 2,500. AID 504833;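 active = primary screen active, with duplicate mean activation above negative control mean plus 3 SD, cut at about 11% in these data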
HEK293 MP dye: counter-screen for CHT activators: effect in parental HEK293 cells; shares compounds with CHT allo act; membrane potential dye fluorescence (FDSS); measured after EC20 choline addition; ratio readout change at 10 µM, hits read low; hit rate 62% among 2,500;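 active = duplicate-averaged ratio beyond 3 SD from buffer wells, up or down, though filed actives are nearly all decreases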
Large screens that a line does not name were inactive (follow-up assays come after a bar, where shown).

CNc1cc(N2CCNCC2)ccc1[N+](=O)[O-]	none | CHT activ conf 38.5 | HEK293 MP dye -48.8
FC(F)(F)c1cccc(NC2=NCCS2)c1	none (no result: CHT inh, GPR7 antag, T cell modulator, CHT allo act, p-CIP stab down)
COC(=O)C(O)(c1ccc(NC(=S)NC(=O)c2ccc(Cl)cc2Cl)c(C)c1)C(F)(F)F (stereo not drawn)	none
CCCc1nc2ccc(Br)cc2c(=O)n1-c1ccc([N+](=O)[O-])c(C(F)(F)F)c1	none | CHT activ conf inactive | HEK293 MP dye inactive
CC12CCC3c4ccc(OC(=O)N(CCCl)CCCl)cc4CCC3C1CCC2O (stereo not drawn)	none (no result: CHT inh, GPR7 antag, T cell modulator, CHT allo act, p-CIP stab down)
Nc1c(C(=O)NCc2ccco2)c2nc3ccccc3nc2n1CCN1CCOCC1	CHT allo act 6.41 | CHT activ conf 19.8 | HEK293 MP dye -20.5
Cc1cc(-c2ccccc2)cc(-c2ccccc2)[n+]1CCc1ccccc1	none (no result: GPR7 antag, p-CIP stab down)
Cc1cccc(NP(=O)(Oc2ccccc2F)Oc2ccccc2F)c1	none | CHT activ conf 22.6 | HEK293 MP dye inactive
C[n+]1ccc(-c2ccccc2)c2ccccc21	CHT allo act 8.55 (no result: GPR7 antag, p-CIP stab down) | CHT activ conf 85.0 | HEK293 MP dye -70
Cc1ccc(OCC(=O)N2CCN(Cc3ccc4c(c3)OCO4)CC2)cc1	none
O=[N+]([O-])c1ccc(-[n+]2c(-c3ccccc3)cc(-c3ccccc3)cc2-c2ccccc2)cc1	none | CHT activ conf 65.6 | HEK293 MP dye -28.1
O=C([O-])c1ccc(-[n+]2c(-c3ccccc3)cc(-c3ccccc3)cc2-c2ccccc2)cc1	none (no result: GPR7 antag, p-CIP stab down)
CC[n+]1c(/C=C/N(C)c2ccccc2)sc2ccc(Cl)cc21	none | CHT activ conf 14.9 | HEK293 MP dye -39.5
C[n+]1c(-c2ccccc2)cc(-c2ccc(O)cc2)cc1-c1ccccc1	CHT allo act 6.96 | CHT activ conf 55.4 | HEK293 MP dye -57.6
CC1C(=O)OC2CCN3CC4OC4(COC(=O)C(C)(O)C1(C)O)C23 (stereo not drawn)	none (no result: CHT inh, GPR7 antag, T cell modulator, CHT allo act, p-CIP stab down)
Cc1cc(Cl)ccc1OCC(=O)N1CCN(C)CC1	none
c1cc2c(cc1NC1=NCCO1)CCCC2	none (no result: CHT inh, GPR7 antag, T cell modulator, CHT allo act, p-CIP stab down)
CCc1nc2ccc(Br)cc2c(=O)n1-c1ccccc1C(F)(F)F	none (no result: p-CIP stab down)
Oc1ccc(-[n+]2c(-c3ccccc3)cc(-c3ccccc3)cc2-c2ccccc2)cc1	CHT allo act 9.77 (no result: GPR7 antag, p-CIP stab down) | CHT activ conf 80.4 | HEK293 MP dye -26
Cc1cc(C)c2c(ccc3cccc[n+]32)c1	CHT allo act 6.31 (no result: GPR7 antag, p-CIP stab down) | CHT activ conf 72.1 | HEK293 MP dye -55.1
CN1CCN(c2nc(N(C)C)oc(=O)c2C#N)CC1	none | CHT activ conf 53.7 | HEK293 MP dye -47.3
OC(Cn1c2ccccc2c2ccccc21)C[n+]1cccc2ccccc21 (stereo not drawn)	none | CHT activ conf 39.1 | HEK293 MP dye -37.7
COc1ccc2c3c([nH]c2c1)C(C)=NCC3	none (no result: DSG3 Ab inh) | CHT activ conf 32.7 | HEK293 MP dye -42.8
Cc1cc(N2CCN(C)CC2)nc2ccccc12	CHT allo act 7.02 | CHT activ conf 48.9 | HEK293 MP dye -50.5
Cc1nn(Cc2ccc(Cl)cc2Cl)c(Cl)c1C(=O)O	none
CN(C)c1cc[n+](CC(O)C[n+]2ccc(N(C)C)cc2)cc1	CHT allo act 7.73 (no result: GPR7 antag, p-CIP stab down) | CHT activ conf 35.1 | HEK293 MP dye -70.7
N#Cc1ccc(Cn2cc(C=O)c3ccccc32)cc1	none
CN(C)c1nc(-c2ccccc2)[n+](C)s1	none | CHT activ conf 26.2 | HEK293 MP dye -48.7
COC(=O)C1=C(c2ccc(OCc3ccccc3)c(F)c2)C[C@@H]2CC[C@H]1N2C	none (no result: CHT inh, GPR7 antag, T cell modulator, CHT allo act, p-CIP stab down)
Cn1c(O)c(/C=N/c2ncccn2)c(=O)n(C)c1=O	none | CHT activ conf 38.1 | HEK293 MP dye -35.6
Cc1ccc(-c2nc(N3CCOCC3)s[n+]2-c2ccccc2)cc1	CHT allo act 6.73 | CHT activ conf 55.4 | HEK293 MP dye inactive
Cc1ccc(-c2cc(-c3ccccc3)cc(-c3ccccc3)[n+]2-c2ccccc2C(=O)O)cc1	none (no result: GPR7 antag, p-CIP stab down)
CSc1nc(N2CCN(C)CC2)c2ccccc2n1	CHT allo act 6.33 (no result: DSG3 Ab inh) | CHT activ conf 46.7 | HEK293 MP dye -67.8
COc1cc2c(c(OC)c1OC)-c1ccc(SC)c(=O)cc1C(N)CC2 (stereo not drawn)	none (no result: CHT inh, GPR7 antag, T cell modulator, CHT allo act, p-CIP stab down)
O=[N+]([O-])c1ccc(N2CCNCC2)c2ncccc12	none (no result: CHT inh, T cell modulator, DSG3 Ab inh, CHT allo act)
O=[N+]([O-])c1ccc2nc(N3CCNCC3)ccc2c1	CHT allo act 11.1 (no result: GPR7 antag, DSG3 Ab inh, p-CIP stab down) | CHT activ conf 37.0 | HEK293 MP dye -50.6
CC(C)S(=O)(=O)N1Cc2ccccc2-n2nncc2C1	none (no result: CHT inh, GPR7 antag, T cell modulator, CHT allo act, p-CIP stab down)
CC(C)CC(C)N (stereo not drawn)	none (no result: CHT inh, GPR7 antag, CHT allo act, p-CIP stab down)
COc1cc2c(cc1O)C[C@H]1NCCc3cc4c(c-2c31)OCO4	none
CN1CCN(C(=O)OC2c3nccnc3C(=O)N2c2ccc(Cl)cn2)CC1 (stereo not drawn)	CHT allo act 9.83 (no result: DSG3 Ab inh) | CHT activ conf 67.7 | HEK293 MP dye -59.6
COc1cc2c(cc1OC)-c1c3c(cc4c1[C@@H](C2)N(C)CC4)OCO3	none | CHT activ conf 41.8 | HEK293 MP dye -48
CCOc1ccc(-c2cc(C)[n+](CCO)c(-c3ccc(OCC)cc3)c2)cc1	none
COc1cc2c(cc1OC)C1C(=O)c3ccc4c(c3OC1CO2)CC(C(C)C)O4 (stereo not drawn)	none (no result: CHT inh, GPR7 antag, T cell modulator, CHT allo act, p-CIP stab down)
C[n+]1c(-c2ccccc2)sc2ccccc21	none | CHT activ conf 51.5 | HEK293 MP dye -42
C[n+]1ccc(-c2cc[n+](C)cc2)cc1	CHT allo act 10.9 (no result: GPR7 antag, p-CIP stab down) | CHT activ conf 85.4 | HEK293 MP dye -100
O=[N+]([O-])c1ccccc1CCl	none (no result: CHT inh, GPR7 antag, CHT allo act, p-CIP stab down)
CN1CC=C(c2c[nH]c3ccccc23)CC1	none
CCCCCCC[n+]1ccc(-c2cc[n+](CCCCCCC)cc2)cc1	none
CCC1([N+](=O)[O-])COP(=O)(NCc2cccnc2)OC1 (stereo not drawn)	none (no result: CHT inh, GPR7 antag, T cell modulator, CHT allo act, p-CIP stab down)
